Test results taken from PubChem BioAssay AID623952 (Vanderbilt High Throughput Screening Facility, 2012).

Each molecule was assayed against G protein-activated inward rectifier potassium channel 2 (Homo sapiens) + G protein-activated inward rectifier potassium channel 1 (Homo sapiens) (UniProt P48051+P48549) (assay: GIRK1/2 channel opening, thallium influx – cell-based, minus mGlu8, HEK-293 hGIRK1/2, thallium flux, dose response (AID 623952)). Conditions: HEK-293 hGIRK1/2, thallium flux FluoZin-2 fluorescence.
Chain of G protein-activated inward rectifier potassium channel 2 (Homo sapiens) + G protein-activated inward rectifier potassium channel 1 (Homo sapiens) (P48051 whole entry, looked up): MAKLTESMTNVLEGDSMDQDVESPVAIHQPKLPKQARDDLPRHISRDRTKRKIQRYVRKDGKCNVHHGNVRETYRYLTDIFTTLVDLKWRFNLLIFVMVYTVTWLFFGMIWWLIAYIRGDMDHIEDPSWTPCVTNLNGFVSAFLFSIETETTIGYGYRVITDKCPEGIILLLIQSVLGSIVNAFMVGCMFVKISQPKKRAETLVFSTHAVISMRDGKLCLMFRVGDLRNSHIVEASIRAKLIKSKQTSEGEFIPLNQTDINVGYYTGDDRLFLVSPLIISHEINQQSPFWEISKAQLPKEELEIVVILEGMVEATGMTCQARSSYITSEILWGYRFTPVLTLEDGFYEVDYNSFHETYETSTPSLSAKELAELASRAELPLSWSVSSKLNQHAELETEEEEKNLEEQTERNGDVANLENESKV
Chain of G protein-activated inward rectifier potassium channel 2 (Homo sapiens) + G protein-activated inward rectifier potassium channel 1 (Homo sapiens) (P48549 whole entry, looked up): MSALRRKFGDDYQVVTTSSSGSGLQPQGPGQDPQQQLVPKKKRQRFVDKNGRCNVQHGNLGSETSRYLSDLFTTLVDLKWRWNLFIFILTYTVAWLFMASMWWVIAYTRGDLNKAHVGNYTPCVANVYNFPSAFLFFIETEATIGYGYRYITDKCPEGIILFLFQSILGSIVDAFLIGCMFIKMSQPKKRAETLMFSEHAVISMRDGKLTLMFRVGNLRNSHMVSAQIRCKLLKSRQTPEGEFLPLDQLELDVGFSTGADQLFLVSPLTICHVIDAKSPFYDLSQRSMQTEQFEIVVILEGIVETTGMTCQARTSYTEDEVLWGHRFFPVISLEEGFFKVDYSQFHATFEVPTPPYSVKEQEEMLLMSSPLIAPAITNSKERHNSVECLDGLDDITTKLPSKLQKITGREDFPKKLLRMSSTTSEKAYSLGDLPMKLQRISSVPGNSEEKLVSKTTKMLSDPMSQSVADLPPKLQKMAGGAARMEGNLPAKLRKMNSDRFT
Method in brief: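 assay system = HEK-293 cells with stable human GIRK1/2 channel expression | incubation = dye loading ~60 min room temperature, compound 4 min pre-stimulus | reagent = bicarbonate thallium stimulus at pH 7.4, glutamate at EC20 | measure = Vehicle-corrected F/F0 slope, four-parameter logistic fit | detection = FluoZin-2 fluorescence thallium flux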

| EC50 [nM] | SMILES |
| --- | --- |
| 799 | Cc1ccc(NC(=O)Cc2ccccc2Cl)cc1S(=O)(=O)N(C)C |
| 250 | CCOc1ccccc1Nc1nnc(Cc2ccccc2Cl)c(=O)[nH]1 |
| 1690 | Cc1cc(NC(=O)Nc2ccccc2)n(-c2ccccc2)n1 |
| 700 | Cc1ccc(-c2nnn(CC(=O)NC3CC4CCC3C4)n2)cc1 (centres undefined) |
